Source: ChEMBL document CHEMBL1129074, “Inhibitors of human immunodeficiency virus type 1 derived from gp41 transmembrane protein: structure--activity studies” (J Med Chem, 1996)
Peptide text beside a SMILES is read from it.

Columns and labels:
[1] = test system: MT4; assay: Inhibitory potency of gp41 fragment against HIV-1 induced cytopathic effect in MT-4 cell assay at 20 uM; format: functional, Homo sapiens; conditions: for inhibition at 20 µM: Homo sapiens, MT4
Outline: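 MT4 cells (exponential growth) at 5×10^5 cells/mL infected with HIV-1 IIIB (100× TCID50) for 1 h at 37 °C, diluted 6-fold, added to serially diluted peptide in RPMI 1640/FCS medium; mock-infected controls. After 5 days at 37 °C, 5% CO2, cells lysed with Nonidet-40 and DNA content read by propidium iodide. Inhibition = restoration of infected-cell growth relative to uninfected controls; cytotoxicity measured in parallel.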

[2] = test system: MT4; assay: Inhibitory potency of gp41 fragment against HIV-1 induced cytopathic effect in MT-4 cell assay at 100 uM; format: functional; conditions: Homo sapiens
[3] = test system: MT4; assay: Inhibitory potency of gp41 fragment against HIV-1 induced cytopathic effect in MT-4 cell assay; format: functional, cell-based; conditions: Homo sapiens

`CC[C@H](C)[C@H](NC(C)=O)C(=O)N[C@@H](CCC(=O)O)C(=O)N[C@@H](C)C(=O)N[C@@H](CCC(N)=O)C(=O)N[C@@H](CCC(N)=O)C(=O)N[C@@H](CC(C)C)C(=O)N[C@@H](CC(C)C)C(=O)N[C@@H](CCC(N)=O)C(=O)N[C@@H](CC(C)C)C(=O)N[C@H](C(=O)N[C@H](C(=O)N[C@@H](Cc1c[nH]c2ccccc12)C(=O)NCC(=O)N[C@H](C(=O)N[C@@H](CCCCN)C(=O)N[C@@H](CCC(N)=O)C(=O)N[C@@H](CC(C)C)C(=O)N[C@@H](CCC(N)=O)C(=O)N[C@@H](C)C(=O)N[C@@H](CCCN=C(N)N)C(=O)N[C@H](C(=O)N[C@@H](CC(C)C)C(=O)N[C@@H](C)C(=O)N[C@H](C(=O)N[C@@H](CCC(=O)O)C(=O)N[C@@H](CCCN=C(N)N)C(=O)N[C@@H](Cc1ccc(O)cc1)C(=O)N[C@@H](CC(C)C)C(=O)N[C@@H](CCCCN)C(=O)N[C@@H](CC(=O)O)C(=O)N[C@@H](CCC(N)=O)C(=O)O)C(C)C)[C@@H](C)CC)[C@@H](C)CC)C(C)C)[C@@H](C)O` (Ac-IEAQQLLQLTVWGIKQLQARILAVERYLKDQ-OH) showed an inhibition at 20 µM [1] of 28%.
Work on `CC[C@H](C)[C@H](NC(=O)CNC(=O)[C@H](C)NC(=O)[C@@H](NC(=O)[C@@H](NC(=O)[C@H](C)NC(=O)[C@H](C)NC(=O)[C@H](CC(C)C)NC(=O)[C@H](CC(C)C)NC(=O)[C@H](C)NC(=O)[C@H](CCC(N)=O)NC(=O)[C@H](CCC(N)=O)NC(=O)[C@H](C)NC(=O)[C@H](CCC(=O)O)NC(=O)[C@@H](NC(=O)[C@H](C)NC(=O)[C@H](CCCN=C(N)N)NC(=O)[C@H](CC(C)C)NC(=O)[C@H](CC(C)C)NC(=O)[C@H](CC(N)=O)NC(=O)[C@H](CC(N)=O)NC(C)=O)[C@@H](C)CC)[C@@H](C)O)C(C)C)C(=O)N[C@@H](C)C(=O)N[C@@H](C)C(=O)N[C@@H](CC(C)C)C(=O)N[C@@H](CCC(N)=O)C(=O)N[C@@H](C)C(=O)N[C@@H](CCCN=C(N)N)C(=O)N[C@H](C(=O)N[C@@H](C)C(=O)N[C@@H](C)C(=O)N[C@H](C(=O)N[C@@H](CCC(=O)O)C(=O)N[C@@H](C)C(=O)N[C@@H](Cc1ccc(O)cc1)C(=O)N[C@@H](CC(C)C)C(=O)N[C@@H](C)C(=O)N[C@@H](C)C(=O)N[C@@H](CCC(N)=O)C(=O)O)C(C)C)[C@@H](C)CC` (Ac-NNLLRAIEAQQALLAATVAGIAALQARIAAVEAYLAAQ-OH) yielded an inhibition at 20 µM [1] of 37%.
Work on `CC[C@H](C)[C@H](NC(=O)[C@H](CCCN=C(N)N)NC(=O)[C@H](C)NC(=O)[C@H](CCC(N)=O)NC(=O)[C@H](CC(C)C)NC(=O)[C@H](CCC(N)=O)NC(=O)[C@H](CCCCN)NC(=O)[C@@H](NC(=O)CNC(=O)[C@H](Cc1c[nH]c2ccccc12)NC(=O)[C@@H](NC(=O)[C@@H](NC(=O)[C@H](CC(C)C)NC(=O)[C@H](CCC(N)=O)NC(C)=O)[C@@H](C)O)C(C)C)[C@@H](C)CC)C(=O)O` (Ac-QLTVWGIKQLQARI-OH) yielded an inhibition at 100 µM [2] of 0%.
Work on `CC[C@H](C)[C@H](NC(=O)[C@H](CCCN=C(N)N)NC(=O)[C@H](C)NC(=O)[C@H](CCC(N)=O)NC(=O)[C@H](CC(C)C)NC(=O)[C@H](CCC(N)=O)NC(=O)[C@H](CCCCN)NC(=O)[C@@H](NC(=O)CNC(=O)[C@H](Cc1c[nH]c2ccccc12)NC(=O)[C@@H](NC(=O)[C@@H](NC(=O)[C@H](CC(C)C)NC(=O)[C@H](CCC(N)=O)NC(=O)[C@@H](N)CC(C)C)[C@@H](C)O)C(C)C)[C@@H](C)CC)C(=O)O` (H-LQLTVWGIKQLQARI-OH) yielded an inhibition at 100 µM [2] of 21%.
With `CC[C@H](C)[C@H](NC(=O)[C@H](CCCN=C(N)N)NC(=O)[C@H](C)NC(=O)[C@H](CCC(N)=O)NC(=O)[C@H](CC(C)C)NC(=O)[C@H](CCC(N)=O)NC(=O)[C@H](CCCCN)NC(=O)[C@@H](NC(=O)CNC(=O)[C@H](Cc1c[nH]c2ccccc12)NC(=O)[C@@H](NC(=O)[C@@H](NC(=O)[C@H](CC(C)C)NC(=O)[C@@H](N)CCC(N)=O)[C@@H](C)O)C(C)C)[C@@H](C)CC)C(=O)O` (H-QLTVWGIKQLQARI-OH) the inhibition at 100 µM [2] was 0%.
Compound `CC[C@H](C)[C@H](NC(=O)CNC(=O)[C@H](Cc1c[nH]c2ccccc12)NC(=O)[C@@H](NC(=O)[C@@H](NC(=O)[C@H](CC(C)C)NC(=O)[C@H](CCC(N)=O)NC(=O)[C@H](CC(C)C)NC(=O)[C@H](CC(C)C)NC(=O)[C@H](Cc1c[nH]cn1)NC(=O)[C@H](CCC(N)=O)NC(=O)[C@H](CCC(N)=O)NC(=O)[C@H](C)NC(=O)[C@H](CCC(=O)O)NC(=O)[C@@H](NC(=O)[C@H](C)NC(=O)[C@H](CCCN=C(N)N)NC(=O)[C@H](CC(C)C)NC(=O)[C@H](CC(C)C)NC(=O)[C@H](CC(N)=O)NC(=O)[C@H](CC(N)=O)NC(C)=O)[C@@H](C)CC)[C@@H](C)O)C(C)C)C(=O)N[C@@H](CCCCN)C(=O)N[C@@H](CCC(N)=O)C(=O)N[C@@H](CC(C)C)C(=O)N[C@@H](CCC(N)=O)C(=O)N[C@@H](C)C(=O)N[C@@H](CCCN=C(N)N)C(=O)N[C@H](C(=O)N[C@@H](C)C(=O)N[C@@H](C)C(=O)N[C@@H](C)C(=O)NCCCCCC(=O)N[C@@H](C)C(=O)N[C@@H](C)C(=O)N[C@@H](C)C(=O)N[C@@H](C)C(=O)N[C@@H](CC(=O)O)C(=O)N[C@@H](CCCCN)C(=O)O)[C@@H](C)CC` (HELM PEPTIDE1{[ac].N.N.L.L.R.A.I.E.A.Q.Q.H.L.L.Q.L.T.V.W.G.I.K.Q.L.Q.A.R.I.A.A.A.[O=C(CCCCCN[*:1])[*:2]].A.A.A.A.D.K}$$$$V2.0) has an IC50 [3] of 6.3 µM.
`CC[C@H](C)[C@H](NC(=O)[C@H](CCCN=C(N)N)NC(=O)[C@H](C)NC(=O)[C@H](CCC(N)=O)NC(=O)[C@H](CC(C)C)NC(=O)[C@H](CCC(N)=O)NC(=O)CCCCCNC(=O)CNC(=O)[C@H](Cc1c[nH]c2ccccc12)NC(=O)[C@@H](NC(=O)[C@@H](NC(=O)[C@H](CC(C)C)NC(=O)[C@H](CCC(N)=O)NC(=O)[C@H](CC(C)C)NC(=O)[C@H](CC(C)C)NC(=O)[C@H](Cc1c[nH]cn1)NC(=O)[C@H](CCC(N)=O)NC(C)=O)[C@@H](C)O)C(C)C)C(=O)N[C@@H](CC(C)C)C(=O)N[C@@H](C)C(=O)N[C@H](C(=O)N[C@@H](CCC(=O)O)C(=O)O)C(C)C` (HELM PEPTIDE1{[ac].Q.H.L.L.Q.L.T.V.W.G.[O=C(CCCCCN[*:1])[*:2]].Q.L.Q.A.R.I.L.A.V.E}$$$$V2.0) gave an IC50 [3] of 40 µM.
Work on `CC[C@H](C)[C@H](NC(=O)[C@H](CCCN=C(N)N)NC(=O)[C@H](C)NC(=O)[C@H](CCC(N)=O)NC(=O)[C@H](CC(C)C)NC(=O)[C@H](CCC(N)=O)NC(=O)CCCCCNC(=O)CCCCCNC(=O)CNC(=O)[C@H](Cc1c[nH]c2ccccc12)NC(=O)[C@@H](NC(=O)[C@@H](NC(=O)[C@H](CC(C)C)NC(=O)[C@H](CCC(N)=O)NC(=O)[C@H](CC(C)C)NC(=O)[C@H](CC(C)C)NC(=O)[C@H](Cc1c[nH]cn1)NC(=O)[C@H](CCC(N)=O)NC(C)=O)[C@@H](C)O)C(C)C)C(=O)N[C@@H](CC(C)C)C(=O)N[C@@H](C)C(=O)N[C@H](C(=O)N[C@@H](CCC(=O)O)C(=O)O)C(C)C` (HELM PEPTIDE1{[ac].Q.H.L.L.Q.L.T.V.W.G.[O=C(CCCCCN[*:1])[*:2]].[O=C(CCCCCN[*:1])[*:2]].Q.L.Q.A.R.I.L.A.V.E}$$$$V2.0) yielded an IC50 [3] of 65.7 µM.
`CC[C@H](C)[C@H](NC(=O)[C@H](CCCN=C(N)N)NC(=O)[C@H](C)NC(=O)[C@H](CCC(N)=O)NC(=O)[C@H](CC(C)C)NC(=O)[C@H](CCC(N)=O)NC(=O)CCCCCNC(=O)[C@H](Cc1c[nH]c2ccccc12)NC(=O)[C@@H](NC(=O)[C@@H](NC(=O)[C@H](CC(C)C)NC(=O)[C@H](CCC(N)=O)NC(=O)[C@H](CC(C)C)NC(=O)[C@H](CC(C)C)NC(=O)[C@H](Cc1c[nH]cn1)NC(=O)[C@H](CCC(N)=O)NC(C)=O)[C@@H](C)O)C(C)C)C(=O)N[C@@H](CC(C)C)C(=O)N[C@@H](C)C(=O)N[C@H](C(=O)N[C@@H](CCC(=O)O)C(=O)O)C(C)C` (HELM PEPTIDE1{[ac].Q.H.L.L.Q.L.T.V.W.[O=C(CCCCCN[*:1])[*:2]].Q.L.Q.A.R.I.L.A.V.E}$$$$V2.0) gave an IC50 [3] of 40 µM.
In the case of `CCCCCCCCCCCCC(N)C(=O)N[C@H](C(=O)N[C@@H](CCCCN)C(=O)N[C@@H](CCC(N)=O)C(=O)N[C@@H](CC(C)C)C(=O)N[C@@H](CCC(N)=O)C(=O)N[C@@H](C)C(=O)N[C@@H](CCCN=C(N)N)C(=O)N[C@H](C(=O)N[C@@H](CC(C)C)C(=O)N[C@@H](C)C(=O)N[C@H](C(=O)N[C@@H](CCC(=O)O)C(=O)N[C@@H](CCCN=C(N)N)C(=O)N[C@@H](Cc1ccc(O)cc1)C(=O)N[C@@H](CC(C)C)C(=O)N[C@@H](CCCCN)C(=O)N[C@@H](CC(=O)O)C(=O)N[C@@H](CCC(N)=O)C(=O)O)C(C)C)[C@@H](C)CC)[C@@H](C)CC` (stereo in doubt; 21), the Inhibition [1] is reported as 9%.
Compound `CCCCCCCCCCCCC(N)C(=O)N[C@H](C(=O)N[C@@H](CCCCN)C(=O)N[C@@H](CCC(N)=O)C(=O)N[C@@H](CC(C)C)C(=O)N[C@@H](CCC(N)=O)C(=O)N[C@@H](C)C(=O)N[C@@H](CCCN=C(N)N)C(=O)N[C@H](C(=O)N[C@@H](CC(C)C)C(=O)N[C@@H](C)C(=O)N[C@H](C(=O)N[C@@H](CCC(=O)O)C(=O)N[C@@H](CCCN=C(N)N)C(=O)N[C@@H](Cc1ccc(O)cc1)C(=O)N[C@@H](CC(C)C)C(=O)N[C@@H](CCCCN)C(=O)N[C@@H](CC(=O)O)C(=O)N[C@@H](CCC(N)=O)C(=O)O)C(C)C)[C@@H](C)CC)[C@@H](C)CC` (stereo in doubt; 22) has an Inhibition [1] of 0%.
